For test [1], the system named is HUVEC. Kind of test: Inhibition of cell proliferation of HUVEC after 72 hrs by crystal violet adhesion based colorimetric assay. To be noted: Homo sapiens. It is filed as functional. Put shortly: (§1)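 Crystal violet adhesion: HUVEC 3 × 10^3, MDA-MB-231 5 × 10^3 cells/well, treated 72 h at varied concentrations (up to 10 µM); fixed 4% paraformaldehyde 15 min, PBS pH 7.4 wash, 0.04% crystal violet 30 min, solubilized 2% Triton X-100, OD 595 nm. Mean of three independent experiments in triplicate; IC50 from sigmoid dose–response curve.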

Test [2] deals with HUVEC. Nature of the test: Cytotoxicity against HUVEC after 48 hrs by WST1 assay. To be noted: Homo sapiens. The test is classed as functional, cell-based. In a few lines:
(§2)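 WST-1 viability: HUVEC seeded 3 × 10^3, MDA-MB-231 5 × 10^3 cells/well; compounds added one day after seeding at varied concentrations (up to 10 µM); after 48 h medium removed, WST-1 added, 1–2 h at 37 °C, OD 490 nm. Mean of three independent experiments, triplicate per concentration; IC50 from sigmoid dose–response fit.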
For orientation: Tetrazolium assays rely on reduction of a dye to a coloured formazan, in cell work by metabolically active cells.

In test [3] the test system is MDA-MB-231. Kind of test: Inhibition of cell proliferation of human MDA-MB-231 after 72 hrs by crystal violet adhesion based colorimetric assay. The test is classed as functional. Conditions: MDA-MB-231, 72 h. In a few lines: as §1
Test [4] relates to MDA-MB-231. Kind of test: Cytotoxicity against human MDA-MB-231 after 48 hrs by WST1 assay. It is filed as functional, cell-based. Conditions: MDA-MB-231, 48 h. Put shortly:
as §2

Test [5] deals with Neuropilin-1 (Homo sapiens) (UniProt O14786). Kind of test: Inhibition of biotinylated VEGFA165 binding to NRP1 (unknown origin) at 10 uM by chemiluminescent assay. In a few lines: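 NRP-1 coated overnight at 0.2 µg/mL in PBS, 4 °C; washed PBS/0.5% Tween 20, blocked 0.5% BSA 2 h 37 °C. Compound preincubated 1 h at 37 °C, then biotinylated VEGF-A165 with 4 µg/mL heparin 2 h at 37 °C; chemiluminescent read-out; percent displacement of bound tracer at 10 µM.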
Neuropilin-1 (Homo sapiens), sequence (O14786 whole entry): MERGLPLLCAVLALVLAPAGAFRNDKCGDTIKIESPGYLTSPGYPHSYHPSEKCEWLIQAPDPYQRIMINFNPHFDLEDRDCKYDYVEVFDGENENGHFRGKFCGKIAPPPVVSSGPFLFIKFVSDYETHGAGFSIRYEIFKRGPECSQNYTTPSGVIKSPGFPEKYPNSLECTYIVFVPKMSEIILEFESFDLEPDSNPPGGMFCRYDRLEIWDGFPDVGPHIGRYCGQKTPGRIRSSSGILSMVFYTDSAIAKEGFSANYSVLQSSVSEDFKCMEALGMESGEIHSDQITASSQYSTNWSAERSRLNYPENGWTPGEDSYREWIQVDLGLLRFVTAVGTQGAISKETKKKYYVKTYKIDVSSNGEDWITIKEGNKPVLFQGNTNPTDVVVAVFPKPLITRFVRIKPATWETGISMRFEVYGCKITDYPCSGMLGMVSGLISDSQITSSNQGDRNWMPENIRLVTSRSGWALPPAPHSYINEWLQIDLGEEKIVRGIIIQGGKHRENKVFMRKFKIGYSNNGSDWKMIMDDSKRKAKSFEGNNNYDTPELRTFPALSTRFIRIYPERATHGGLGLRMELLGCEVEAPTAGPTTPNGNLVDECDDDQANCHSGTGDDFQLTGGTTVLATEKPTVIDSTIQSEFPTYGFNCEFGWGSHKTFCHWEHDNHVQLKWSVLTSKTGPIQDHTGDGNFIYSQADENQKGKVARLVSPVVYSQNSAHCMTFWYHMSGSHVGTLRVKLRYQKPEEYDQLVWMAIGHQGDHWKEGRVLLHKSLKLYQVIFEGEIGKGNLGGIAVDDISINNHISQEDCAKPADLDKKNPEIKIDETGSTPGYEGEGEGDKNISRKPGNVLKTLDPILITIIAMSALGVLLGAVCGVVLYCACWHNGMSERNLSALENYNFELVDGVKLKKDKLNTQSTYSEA

Each structure is given as a SMILES string.

As usually defined, the IC50 is the midpoint of a concentration-inhibition curve. Lower therefore signals greater potency. The term inhibition denotes the share of the control response that was lost under treatment. A lower inhibition goes with little suppression.

As to `Cc1ccc(-c2nc3ccccc3[nH]2)cc1NC(=S)NCc1ccc2c(c1)OCO2`, the IC50 in test [1], in test [2], in test [3] and in test [4] was over 10 µM throughout.

On to `Cc1ccc(-c2nc3cc(F)ccc3[nH]2)cc1NC(=S)NC(=O)c1ccc2c(c1)OCO2`, for which the IC50 in test [1] and in test [2] was over 10 µM each time.

With `N#Cc1ccc2[nH]c(-c3cccc(NC(=S)NC(=O)c4ccc5c(c4)OCCO5)c3)nc2c1`, the IC50 in test [2] is 1 µM; in test [4], over 10 µM. The inhibition in test [5] is 0%.

For `O=C(NC(=S)Nc1cccc(-c2nc3ccccc3[nH]2)c1)c1ccc2c(c1)OCO2`, the IC50 in test [1] was 0.3 µM; in test [2], 0.3 µM; in test [3], 6 µM; in test [4], 6 µM. In addition, the inhibition in test [5] is 46%.

As to `O=C(NC(=S)Nc1cccc(-c2nc3ccccc3[nH]2)c1)c1ccccc1`, the IC50 in test [1], in test [2], in test [3] and in test [4] was over 10 µM throughout.

As to `O=C(NC(=S)Nc1cccc(-c2nc3ccccc3s2)c1)c1ccc2c(c1)OCO2`, the IC50 in test [1] stood at 0.9 µM; in test [2] it was 1 µM; in test [3], 8 µM; in test [4] it was 10 µM. The same compound registered an inhibition in test [5] of 14%.

Regarding `Cc1ccc(-c2nc3ccccc3[nH]2)cc1NC(=S)NC(=O)c1ccc2c(c1)OCCO2`, the IC50 in test [1] was 0.15 µM; in test [2], 0.24 µM; in test [3] it was 0.5 µM; in test [4], 0.53 µM. This compound also came in with an inhibition in test [5] of 34%.

Turning to `O=C(NC(=S)Nc1cccc(-c2nc3ccccc3[nH]2)c1)c1ccc2c(c1)OCCO2`, the IC50 in test [1] was under 0.1 µM; in test [2], 0.05 µM; in test [3], 0.5 µM; in test [4], 0.4 µM. For the same compound, the inhibition in test [5] was 38%.

In turn, `CCOc1ccc(C(=O)NC(=S)Nc2cc(-c3nc4ccccc4[nH]3)ccc2C)cc1OCC` displayed an IC50 in test [1] of 6 µM. This compound registered an inhibition in test [5] of 32%.

Take `Cc1ccc(-c2nc3ccccc3[nH]2)cc1NC(=S)NC(=O)c1ccc2c(c1)OCO2`: the half-maximal inhibitory concentration (IC50) in test [1] was found to be 0.75 µM; in test [2], 1.5 µM; in test [3] it was 6 µM; in test [4], 6 µM.

`COc1ccc(C(=O)NC(=S)Nc2cccc(-c3nc4ccccc4[nH]3)c2)cc1OC`: the IC50 in test [1] was 5 µM; in test [2] it was 6 µM; in test [3], 10 µM; in test [4], over 10 µM.

For `O=C(NC(=S)Nc1cccc(-c2nc3ccccc3s2)c1)c1ccc2c(c1)OCCO2`, the IC50 in test [1] is 2.6 µM; in test [2] it was 2.6 µM; in test [3], over 10 µM; in test [4], over 10 µM.

For the compound `COc1ccc(C(=O)NC(=O)Nc2cccc(-c3nc4ccccc4[nH]3)c2)cc1OC`, the half-maximal inhibitory concentration (IC50) in test [1] and in test [2] was 8 µM throughout.

For the compound `CCOc1ccc(C(=O)NC(=S)Nc2cccc(-c3nc4ccccc4[nH]3)c2)cc1OCC`, the IC50 in test [1] and in test [2] was 8 µM each time. This compound also had an inhibition in test [5] of 14%.

As for `N#Cc1ccc2[nH]c(-c3cccc(NC(=S)NC(=O)c4ccc5c(c4)OCO5)c3)nc2c1`, 6 µM corresponded to half-maximal inhibition in test [1] (IC50). In test [5], this compound had an inhibition of 37%.

For `S=C(NCc1ccc2c(c1)OCO2)Nc1cccc(-c2nc3ccccc3[nH]2)c1`, the IC50 in test [1], in test [2], in test [3] and in test [4] was over 10 µM throughout.

Take `Cc1ccc(-c2nc3ccccc3s2)cc1NC(=S)NC(=O)c1ccc2c(c1)OCO2`: the IC50 in test [1] was 5 µM; in test [2] it was 5 µM; in test [3], over 10 µM; in test [4] it was over 10 µM.

On to `Cc1ccc(-c2nc3ccccc3[nH]2)cc1NC(=S)NC(=O)c1ccccc1`, for which the IC50 in test [1], in test [2], in test [3] and in test [4] was over 10 µM each time.

(Values after ChEMBL document CHEMBL3351892, “Synthesis and structure-activity relationship of non-peptidic antagonists of neuropilin-1 receptor” (Bioorg Med Chem Lett, 2014).)
